ChEMBL document CHEMBL4325910, “Design and synthesis of rosiglitazone-ferulic acid-nitric oxide donor trihybrids for improving glucose tolerance” (Eur J Med Chem, 2019)
The source made the active and inactive calls. The calls are words filed in the database; no cut-off is given here.

Tests used:
[1] = tested on: 3T3-L1; assay: Induction of superoxide dismutase level in TNF-alpha-induced insulin resistant mouse 3T3L1 cells at 10 uM after 48 hrs; type: functional, cell-based
Summary of the method: (§1)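 3T3-L1 preadipocytes were differentiated, and mature adipocytes made insulin resistant with TNF-α (4 ng/mL) daily for 4 days. Cells were then treated in triplicate for 48 h, with or without 20 μM C-PTIO. Lysate GSH, SOD and MDA were measured with kits. Three experiments, mean ± SD.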

[2] = tested on: 3T3-L1; assay: Inhibition of MDA level in TNF-alpha-induced insulin resistant mouse 3T3L1 cells 10 uM after 48 hrs; type: functional, cell-based; summary of the method: as §1
[3] = Metabolic stability in Sprague-Dawley rat plasma after 24 hrs by HPLC analysis
[4] = tested on: Mus musculus; assay: Cardioprotective activity in db/db BKS.Cg-Dock7m +/+ Leprdb/J mouse assessed as decrease in serum cTnI level at 27 umol/kg, po administered as daily dose via gavage for 18 days by ELISA; type: functional, organism-based
Summary of the method: (§2)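 db/db mice were gavaged daily for 18 days in 0.5% CMC-Na, with vehicle-treated model and C57BL/6 control groups. Tail vein blood was collected and serum TNF-α and cTnI measured by commercial ELISA kits. Six individual experiments, mean ± SD, one-way ANOVA.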

[5] = tested on: 3T3-L1; assay: Inhibition of ROS production in TNF-alpha-induced insulin resistant mouse 3T3L1 cells at 10 uM after 48 hrs by DCFH-DA dye-based fluorescence assay; type: functional, cell-based
[6] = tested on: Platelet; assay: Antiplatelet activity in platelet rich plasma (unknown origin) assessed as inhibition of ADP-induced platelet aggregation at 16 mM relative to control; type: functional
[7] = Toxicity in spontaneous db/db BKS.Cg-Dock7m +/+ Leprdb/J mouse assessed as reduction in serum hematocrit value at 27 umol/kg, po administered as daily dose via gavage treated for 18 days; type: organism-based; settings: in vivo, 432 h
[8] = tested on: Platelet; assay: Antiplatelet activity in platelet rich plasma (unknown origin) assessed as inhibition of arachidonic acid-induced platelet aggregation at 1 mM relative to control; type: functional
[9] = Metabolic stability in Sprague-Dawley rat plasma after 0.5 hrs by HPLC analysis; type: ADME, cell-free
Summary of the method: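 Compound (100 μM final; 100 mM DMSO stock diluted 1:1000) was incubated in triplicate in SD rat plasma at 37 °C with shaking for 0–24 h. Acetonitrile (3 volumes) was added, samples centrifuged and supernatants run on HPLC. Gradient was ammonium acetate pH 3.5/acetonitrile, 1.0 mL/min, detection at 254 nm.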

[10] = tested on: 3T3-L1; assay: Induction of nitric oxide production in TNF-alpha-induced insulin resistant mouse 3T3L1 cells at 10 uM after 0.5 to 6 hrs by DAF-FM-2DA dye based fluorescence assay; type: functional, cell-based
Summary of the method: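 Insulin-resistant 3T3-L1 adipocytes (TNF-α 4 ng/mL, 4 days) were treated for varying times, with or without 20 μM C-PTIO. Vehicle was DMSO 0.1% or NaOH 10 μM. Cells were washed in KRP, loaded with 10 μM DAF-FM-2DA in pH 7.4 PBS at 37 °C for 30 min, and read at Ex/Em 485/515 nm. Three experiments.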

[11] = tested on: Platelet; assay: Antiplatelet activity in platelet rich plasma (unknown origin) assessed as inhibition of ADP-induced platelet aggregation at 0.2 mM relative to control; type: functional
[12] = tested on: 3T3-L1; assay: Induction of nitric oxide mediated increase in insulin-stimulated 2-NBDG uptake in TNF-alpha-induced insulin resistant mouse 3T3L1 cells at 3 to 10 uM preincubated for 48 hrs followed by 2-NBDG addition measured after 30 mins in presence of insulin by fluorescence assay; type: functional, cell-based
Summary of the method: (§3)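 Day-8 differentiated 3T3-L1 adipocytes received TNF-α (4 ng/mL) daily for 4 days. They were pretreated in triplicate for 48 h (C-PTIO 20 μM where indicated), then given 100 μM 2-NBDG at 37 °C for 30 min in the dark, with or without insulin. After KRP washes, fluorescence was read at Ex/Em 485/515 nm. Three experiments, mean ± SD.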

[13] = tested on: 3T3-L1; assay: Inhibition of ROS production in TNF-alpha-induced insulin resistant mouse 3T3L1 cells at 3 to 10 uM after 48 hrs in presence of nitric oxide scavenger C-PTIO by DCFH-DA dye-based fluorescence assay; type: functional, cell-based
[14] = tested on: 3T3-L1; assay: Induction of superoxide dismutase level in TNF-alpha-induced insulin resistant mouse 3T3L1 cells at 3 to 10 uM after 48 hrs; type: functional, cell-based; summary of the method: as §1
[15] = Metabolic stability in simulated gastric fluid at pH 1.5 measured immediately after compound addition by HPLC analysis; type: ADME; settings: read-out: Stability
Summary of the method: (§4)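 Gastric fluid was 1% pepsin in water, pH 1.5. Intestinal fluid was 1% trypsin with 0.68% KH2PO4, pH 6.8. Compound (100 mM DMSO stock) was diluted 1:1000 into each, in triplicate. Incubation was at 37 °C for 0, 2, 4, 6, 16 or 24 h. Acetonitrile (3 volumes) stopped it, then HPLC at 254 nm.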

[16] = tested on: Mus musculus; assay: Cardioprotective activity in db/db BKS.Cg-Dock7m +/+ Leprdb/J mouse assessed as decrease in serum cTnI level administered po as daily dose via gavage for 18 days by ELISA; type: functional, organism-based; summary of the method: as §2
[17] = tested on: Platelet; assay: Antiplatelet activity in platelet rich plasma (unknown origin) assessed as inhibition of ADP-induced platelet aggregation at 0.4 mM relative to control; type: functional
[18] = tested on: 3T3-L1; assay: Induction of nitric oxide mediated increase in insulin-stimulated 2-NBDG uptake in TNF-alpha-induced insulin resistant mouse 3T3L1 cells at 3 to 10 uM preincubated for 48 hrs followed by 2-NBDG addition measured after 30 mins in presence of nitric oxide scavenger C-PTIO by fluorescence assay; type: functional, cell-based; summary of the method: as §3
[19] = Drug metabolism in Sprague-Dawley rat plasma after 0.5 hrs by HPLC analysis; type: ADME, cell-free; settings: read-out: Drug metabolism
Summary of the method: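 100 mM DMSO stock was diluted 1:1000 into SD rat plasma, in triplicate. Incubated with shaking at 37 °C for 0–24 h, then stopped with three volumes of acetonitrile and centrifuged.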

[20] = tested on: Mus musculus; assay: Antidiabetic activity in spontaneous db/db BKS.Cg-Dock7m +/+ Leprdb/J mouse assessed as decrease in fasting blood glucose level at 10 to 20 mg/kg, po administered as daily dose via gavage for 18 days measured on day 9 post last dose by glucometric analysis; type: functional, organism-based
Summary of the method: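 Male db/db mice (BKS.Cg-Dock7m +/+ Leprdb/J), 6 weeks old on purchase, randomized, n=8 per group. Dosed by gavage in 0.5% CMC-Na daily for 18 consecutive days. Vehicle-dosed db/db and C57BL/6 mice served as model and control. Fasting glucose was read by glucometer every three days. On day 12, after an overnight fast, 2 g/kg glucose was given orally. Blood glucose was read at 0–120 min and AUC calculated. Mean ± SEM.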

[21] = Metabolic stability in simulated gastric fluid at pH 1.5 measured after 16 hrs by HPLC analysis; type: ADME; settings: read-out: Stability; summary of the method: as §4
[22] = Metabolic stability in simulated intestinal fluid at pH 6.8 measured after 16 hrs by HPLC analysis; type: ADME; settings: read-out: Stability; summary of the method: as §4
[23] = tested on: 3T3-L1; assay: Inhibition of MDA level in TNF-alpha-induced insulin resistant mouse 3T3L1 cells at 3 to 10 uM after 48 hrs; type: functional, cell-based
[24] = tested on: Platelet; assay: Antiplatelet activity in platelet rich plasma (unknown origin) assessed as inhibition of arachidonic acid-induced platelet aggregation at 0.4 mM relative to control; type: functional
[25] = Metabolic stability in simulated intestinal fluid at pH 6.8 measured immediately after compound addition by HPLC analysis; type: ADME; settings: read-out: Stability; summary of the method: as §4

CN(CCOc1ccc(CC2SC(=O)NC2=O)cc1)c1ccccn1 (stereo not given) [ROSIGLITAZONE]
Activity [1]: Active | inhibition [2]: Active | Stability [3]: 39% | Activity [4]: Active | inhibition [5]: Active | inhibition at 16000 µM [6]: 68.9% | Activity [7]: Toxic | inhibition at 1000 µM [8]: 14.8% | Stability [9]: 20% | Activity [10]: inactive

CCN(CC)/[N+]([O-])=N/OCOC(=O)/C=C/c1ccc(OC(=O)OCN2C(=O)SC(Cc3ccc(OCCN(C)c4ccccn4)cc3)C2=O)c(OC)c1 (stereo not given)
inhibition at 200 µM [11]: 9.9% | Activity [12]: Active | inhibition [13]: inactive | Activity [14]: Active | remaining at 0 h [15]: 100% | Activity [16]: Dose-dependent effect | inhibition at 400 µM [17]: 18.8% | Activity [18]: inactive | metabolised at 0.5 h [19]: 23% | Activity [20]: Active | remaining at 16 h [21]: 86.6% | remaining at 16 h [22]: 85.8% | inhibition [23]: Active | inhibition at 400 µM [24]: 40.6% | remaining at 0 h [25]: 100%
